Source: ChEMBL document CHEMBL1132183 (J Med Chem, 1999)

Experiments:
[1] = biological target: T1, Alpha-1A adrenergic receptor (Homo sapiens, UniProt P35348); assay: Displacement of [3H]prazosin from human cloned Alpha-1A adrenergic receptor
T1 sequence (P35348 whole entry): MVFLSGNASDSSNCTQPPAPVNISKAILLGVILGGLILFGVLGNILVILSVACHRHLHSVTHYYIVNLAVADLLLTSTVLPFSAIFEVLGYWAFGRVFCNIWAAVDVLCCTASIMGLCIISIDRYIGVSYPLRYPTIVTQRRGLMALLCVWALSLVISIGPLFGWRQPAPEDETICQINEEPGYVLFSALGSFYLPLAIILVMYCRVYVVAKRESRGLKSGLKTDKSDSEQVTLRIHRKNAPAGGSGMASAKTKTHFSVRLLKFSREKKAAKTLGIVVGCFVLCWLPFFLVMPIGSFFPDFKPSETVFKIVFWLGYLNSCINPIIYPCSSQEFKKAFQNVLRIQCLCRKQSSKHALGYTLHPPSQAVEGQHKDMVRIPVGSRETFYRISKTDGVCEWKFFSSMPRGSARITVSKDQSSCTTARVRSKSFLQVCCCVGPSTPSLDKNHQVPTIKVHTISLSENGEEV
In short: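 CHO cells stably transfected with each human α1 subtype; 30 μg membrane protein in 50 mM Tris-HCl pH 7.4 with 0.1–0.4 nM [3H]prazosin, 30 min at 25 °C. Competitors 1 pM–10 μM. Nonspecific binding defined with 10 μM phentolamine. Filtration, scintillation counting. Ki by Cheng–Prusoff; 2–3 experiments in triplicate.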

[2] = biological target: T2, Alpha-1A adrenergic receptor (Rattus norvegicus) (UniProt P43140); assay: Antagonist activity against Alpha-1A adrenergic receptor (-)-noradrenaline-induced contraction of rat prostatic vas deferens; assay type: functional, tissue-based
T2 sequence (whole entry): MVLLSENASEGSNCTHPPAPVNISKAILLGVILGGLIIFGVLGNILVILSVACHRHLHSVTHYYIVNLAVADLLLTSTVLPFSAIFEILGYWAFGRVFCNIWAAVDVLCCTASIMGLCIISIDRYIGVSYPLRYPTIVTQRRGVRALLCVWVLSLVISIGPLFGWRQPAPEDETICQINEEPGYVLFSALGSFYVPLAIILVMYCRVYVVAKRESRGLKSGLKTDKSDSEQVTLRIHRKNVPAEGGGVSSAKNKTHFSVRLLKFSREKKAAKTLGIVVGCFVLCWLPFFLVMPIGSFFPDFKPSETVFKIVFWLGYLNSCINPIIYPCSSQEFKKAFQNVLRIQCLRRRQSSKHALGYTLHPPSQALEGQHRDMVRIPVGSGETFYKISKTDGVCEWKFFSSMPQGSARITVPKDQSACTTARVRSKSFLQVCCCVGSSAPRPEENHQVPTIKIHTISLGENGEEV
In short: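 Isolated rat prostatic vas deferens with 0.01 μM desipramine in the bath. Isotonic cumulative (–)-noradrenaline curves were run at 30-min intervals: first discarded, second as control, then antagonist equilibrated 30 min before a new curve. pKb by Arunlakshana–Schild from dose ratios of EC50, at 2–3 antagonist concentrations, each tested four times.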

[3] = biological target: T3, Adrenergic receptor alpha-2 (Rattus norvegicus, UniProt P22086+P19328+P22909); assay: Displacement of [3H]rauwolscine from rat brain Alpha-2 adrenergic receptor
T3 sequence (P22086 whole entry): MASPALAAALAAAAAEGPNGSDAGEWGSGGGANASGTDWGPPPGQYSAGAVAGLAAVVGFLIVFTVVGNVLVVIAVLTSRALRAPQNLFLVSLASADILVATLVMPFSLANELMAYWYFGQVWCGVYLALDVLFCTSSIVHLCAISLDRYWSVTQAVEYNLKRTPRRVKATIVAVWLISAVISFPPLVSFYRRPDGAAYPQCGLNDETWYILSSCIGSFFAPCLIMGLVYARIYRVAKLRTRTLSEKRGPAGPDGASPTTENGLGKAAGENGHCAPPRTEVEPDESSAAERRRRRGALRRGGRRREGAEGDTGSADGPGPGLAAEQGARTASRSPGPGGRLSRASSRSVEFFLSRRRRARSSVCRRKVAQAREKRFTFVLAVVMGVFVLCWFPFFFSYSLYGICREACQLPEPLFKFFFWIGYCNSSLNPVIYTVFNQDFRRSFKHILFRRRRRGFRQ
T3 sequence (P19328 whole entry): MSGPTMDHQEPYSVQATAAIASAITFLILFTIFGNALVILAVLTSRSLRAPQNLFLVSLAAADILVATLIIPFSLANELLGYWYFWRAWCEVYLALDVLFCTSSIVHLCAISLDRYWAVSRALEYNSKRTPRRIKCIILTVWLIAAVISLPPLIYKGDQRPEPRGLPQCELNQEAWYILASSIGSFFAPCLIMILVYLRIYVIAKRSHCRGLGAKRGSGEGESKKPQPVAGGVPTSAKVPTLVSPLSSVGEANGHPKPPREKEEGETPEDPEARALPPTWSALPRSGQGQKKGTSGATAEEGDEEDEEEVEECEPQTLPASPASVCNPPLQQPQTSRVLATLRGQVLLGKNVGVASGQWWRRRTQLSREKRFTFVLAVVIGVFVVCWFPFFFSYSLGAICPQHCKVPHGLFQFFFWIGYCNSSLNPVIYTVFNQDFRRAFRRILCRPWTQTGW
T3 sequence (P22909 whole entry): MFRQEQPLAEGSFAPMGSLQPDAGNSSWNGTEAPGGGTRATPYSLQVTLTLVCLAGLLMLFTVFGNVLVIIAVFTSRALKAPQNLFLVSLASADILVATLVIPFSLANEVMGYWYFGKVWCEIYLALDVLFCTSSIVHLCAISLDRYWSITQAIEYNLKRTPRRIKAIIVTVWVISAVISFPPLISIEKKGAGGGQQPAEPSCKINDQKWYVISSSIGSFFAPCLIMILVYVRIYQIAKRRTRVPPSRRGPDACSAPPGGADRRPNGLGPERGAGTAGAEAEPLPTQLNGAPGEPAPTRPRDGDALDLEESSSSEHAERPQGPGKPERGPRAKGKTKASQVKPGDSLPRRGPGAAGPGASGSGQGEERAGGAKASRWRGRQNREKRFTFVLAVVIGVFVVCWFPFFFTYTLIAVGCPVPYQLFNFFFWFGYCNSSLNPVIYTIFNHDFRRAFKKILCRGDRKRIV
In short: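 Rat cerebral cortex membranes (male Sprague–Dawley) were washed in Tris-HCl pH 7.4 and resuspended with 10 μM pargiline and 0.1% ascorbic acid. They were incubated 30 min at 25 °C with 0.5–1.5 nM [3H]rauwolscine. Nonspecific binding was taken with 10 μM phentolamine. Filtration and scintillation counting followed, and Ki was obtained by Cheng–Prusoff.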

SMILES | Ki [1] [nM] | pKb [2] | Log Ki [3]
O[C@H]1[C@@H](NC[C@H]2COc3ccccc3O2)CC[C@@H]1Oc1ccccc1 | 389 | 5.65 | -6.23
O[C@@H]1[C@H](NC[C@@H]2COc3ccccc3O2)CC[C@H]1Oc1ccccc1 | 77.6 | 6.1 | -6.27
O[C@H]1[C@@H](NC[C@@H]2COc3ccccc3O2)CC[C@@H]1Oc1ccccc1 | 955 | < 5 | -6.21
O[C@@H]1[C@H](NC[C@H]2COc3ccccc3O2)CC[C@H]1Oc1ccccc1 | 36.3 | 6.55 | -6.05
